Calls of active or inactive are those of the source. No cut-off for these calls is given here.
How the values were obtained:
[1] = Stabilization of F10T hairpin duplex DNA (unknown origin) assessed as change in melting temperature at 1 uM by FRET assay
Method in brief: (§1)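 FRET melting: 0.2 µM F21T or F10T (FAM/TAMRA-labelled), with or without 1.0 µM ligand, in 10 mM Tris-HCl pH 7.4 with 60 mM KCl. Excitation 470 nm, emission 530 nm, read every 1 °C from 37–99 °C at 1 °C/min with a 30 s hold. ΔTm = Tm(DNA+ligand) − Tm(DNA).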

Quadruplex DNA [2] = assay: Stabilization of F21T telomeric G-quadruplex DNA (unknown origin) assessed as change in melting temperature at 1 uM by FRET assay; type: nucleic-acid assay; method in brief: as §1
HL-60 = assay: Antiproliferative activity against human HL60 cells after 48 hrs by MTT assay; type: functional, cell-based; conditions: HL-60, 48 h
Method in brief: (§2)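 Cells seeded at 5.0×10^3 per well and exposed to a range of compound concentrations for 48 h. MTT (2.5 mg/mL solution) was then added for 4 h, formazan was dissolved in DMSO, and OD was read at 570 nm. HL-60 was grown in RPMI-1640 with 10% FBS, the other lines in DMEM with 10% FBS, at 37 °C and 5% CO2. Triplicates; IC50 taken from mean OD versus concentration curves.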

SiHa [3] = assay: Antiproliferative activity against human SiHa cells after 48 hrs by MTT assay; type: functional, cell-based; method in brief: as §2
Quadruplex DNA [4] = assay: Binding affinity to HTG21 telomeric G-quadruplex DNA (unknown origin) by SPR method; type: nucleic-acid assay
Method in brief: (§3)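 SPR: biotinylated HTG21 or hairpin DNA (200 nM) was folded in 50 mM Tris-HCl pH 7.4 with 100 mM KCl and captured to about 1,000 RU on an NLC chip against a blank reference cell. Ligand at 0.625–40 µM was injected at 25 µL/min (400 s association, 300 s dissociation) at 25 °C. The chip was regenerated with 1 M KCl and blank sensorgrams were subtracted.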

HeLa = assay: Antiproliferative activity against human HeLa cells after 48 hrs by MTT assay; type: functional, cell-based; method in brief: as §2
[5] = Binding affinity to hairpin duplex DNA (unknown origin) by SPR method; method in brief: as §3
U2OS [6] = assay: Antiproliferative activity against human U2OS cells after 48 hrs by MTT assay; type: functional, cell-based; method in brief: as §2
A549 = assay: Antiproliferative activity against human A549 cells after 48 hrs by MTT assay; type: functional, cell-based; conditions: A549, 48 h; method in brief: as §2
Mus musculus = assay: Toxicity in BALB/C-nu/nu mouse xenografted with human SiHa cells assessed as decrease in body weight at 1 mg/kg, ip administered daily for 3 weeks measured everyday during compound dosing; type: organism-based; conditions: in vivo, 504 h
Method in brief: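 SiHa cells (1×10^7 per 100 µL, serum-free DMEM) were injected subcutaneously. Grown tumors were divided into pieces and implanted into BALB/C-nu/nu mice. Caliper volume (1/2 × L × W²) and body weight were recorded daily; tumors were weighed at the end.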

[7] = Inhibition of telomerase (unknown origin) by TRAP-LIG assay; set-up: species or system Homo sapiens
Quadruplex DNA [8] = assay: Stabilization of F21T telomeric G-quadruplex DNA (unknown origin) at 1 uM in presence of non-fluorescent duplex DNA ds26 by FRET assay; type: nucleic-acid assay
Method in brief: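 Competition FRET: 0.2 µM F21T with 1 µM ligand, plus or minus unlabelled duplex ds26 at 3 µM (15-fold) or 10 µM (50-fold), in 10 mM Tris-HCl pH 7.4 with 60 mM KCl. Melting monitored at 470/530 nm over 37–99 °C.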

Quadruplex DNA [9] = assay: Stabilization of telomeric G-quadruplex DNA in human SiHa cells assessed as increase in BG4 foci per nucleus at 2 uM after 24 hrs by DAPI staining-based immunofluorescence method relative to control; type: cell-based
Method in brief: (§4)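 Cells were treated 24 h with 2 µM compound or 0.1% DMSO, then fixed (4% paraformaldehyde), permeabilized (0.5% Triton X-100) and blocked (5% goat serum). Staining used BG4 (80 ng/µL, 37 °C 3 h) with anti-FLAG, and/or γ-H2AX, TRF2 or POT1 antibodies at 4 °C overnight. Alexa 488/555 secondaries and DAPI followed. Foci or co-localized foci per nucleus were counted by confocal microscopy; mean ± SEM, two-tailed unpaired t test.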

Quadruplex DNA [10] = assay: Stabilization of telomeric G-quadruplex DNA in human SiHa cells assessed as induction of DNA damage response by measuring gamma-H2AX foci formation per nucleus at 2 uM after 24 hrs by DAPI staining-based immunofluorescence method relative to control; type: cell-based; method in brief: as §4
Quadruplex DNA [11] = assay: Stabilization of telomeric G-quadruplex DNA in human U2OS cells assessed as increase in BG4 foci per nucleus at 2 uM after 24 hrs by DAPI staining-based immunofluorescence method; type: cell-based; method in brief: as §4
U2OS [12] = assay: Cell cycle arrest in human U2OS cells at 1 uM after 12 hrs by propidium iodide staining-based flow cytometric method; type: functional
Method in brief: (§5)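 SiHa or U2OS cells (2.0×10^5 per well) were treated with compound or DMSO for 12 h, fixed in ice-cold 70% ethanol overnight, and stained with 50 µg/mL PI plus RNase A for 30 min at room temperature in the dark. 10,000 events were collected by flow cytometry to give the phase distribution.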

[13] = Binding affinity to hairpin duplex DNA (unknown origin) at 40 uM by SPR method; method in brief: as §3
SiHa [14] = assay: Cell cycle arrest in human SiHa cells at 1 uM after 12 hrs by propidium iodide staining-based flow cytometric method; type: functional; method in brief: as §5

| ΔTm [1] [°C] | ΔTm (Quadruplex DNA [2]) [°C] | IC50 (HL-60) [µM] | Kd (Quadruplex DNA [4]) [µM] | IC50 (HeLa) [µM] | Kd [5] [µM] | IC50 (U2OS [6]) [µM] | IC50 (A549) [µM] | IC50 [7] [µM] | Activity (Quadruplex DNA [8]) | Activity [13] | SMILES | IC50 (SiHa [3]) [µM] | Activity (Mus musculus) | Activity (Quadruplex DNA [9]) | Activity (Quadruplex DNA [10]) | Activity (Quadruplex DNA [11]) | Activity (U2OS [12]) | Activity (SiHa [14]) |
| --- | --- | --- | --- | --- | --- | --- | --- | --- | --- | --- | --- | --- | --- | --- | --- | --- | --- | --- |
| 0.2 | 21.4 | 2.9 | 8.8 | 2.8 | 16 | 5.3 | 1.4 |  |  |  | CN1CCN(c2cc3c(cc2F)/C(=C/c2nc4cc(NCCN5CCCCC5)c(F)cc4c(=O)[nH]2)C(=O)N3)CC1 | 4.4 |  |  |  |  |  |  |
|  |  |  |  |  |  |  |  |  |  |  | COc1cccc2c1C(=O)c1c(O)c3c(c(O)c1C2=O)C[C@@](O)(C(=O)CO)C[C@@H]3O[C@H]1C[C@H](N)[C@H](O)[C@H](C)O1 [DOXORUBICIN] |  | Toxic |  |  |  |  |  |
| 0.1 | 7.4 | 30.6 | 30 | 14 | > 40 | 12.5 | 15.4 |  |  |  | CN(C)CCCNc1cc2nc(/C=C3/C(=O)Nc4cc(N5CCN(C)CC5)ccc43)n(C)c(=O)c2cc1F | 14 |  |  |  |  |  |  |
| 0.1 | 8.4 | 4.1 | > 40 | 42.5 |  | 20.4 | 19.6 | > 40 | Active | inactive | CN(C)CCCNc1ccc2c(=O)[nH]c(/C=C3\C(=O)Nc4ccccc43)nc2c1 | 27.6 |  | inactive | inactive | inactive | inactive | inactive |
| 0.3 | 22.5 | 2.8 | 6.2 | 7.7 | 15 | 5.7 | 6 |  |  |  | CN(C)CCNc1cc2nc(/C=C3\C(=O)Nc4cc(N5CCN(C)CC5)c(F)cc43)[nH]c(=O)c2cc1F | 11.4 |  |  |  |  |  |  |
| 0.1 | 24.6 | 3.8 | 7.6 | 17.6 |  | 9 | 5.9 | 12.3 | Active | inactive | CN(C)CCCNc1cc2nc(/C=C3\C(=O)Nc4cc(N5CCN(C)CC5)c(F)cc43)[nH]c(=O)c2cc1F | 4.9 |  |  |  |  |  |  |
| 0.3 | 8.4 | 3.8 | > 40 | > 50 |  | > 50 | > 50 |  |  | inactive | O=C1Nc2cc(N3CCOCC3)c(F)cc2/C1=C/c1nc2cc(NCCCN3CCCC3)c(F)cc2c(=O)[nH]1 | 42.5 |  |  |  |  |  |  |
| 0.5 | 11.5 | > 50 | 21 | > 50 |  | > 50 | > 50 |  |  | inactive | CN1CCN(c2cc3c(cc2F)/C(=C/c2nc4cc(NCCCn5ccnc5)c(F)cc4c(=O)[nH]2)C(=O)N3)CC1 | > 50 |  |  |  |  |  |  |
| 0.2 | 12.6 | 16.1 | 23 | 48.6 |  | > 50 | > 50 |  |  | inactive | CN(C)CCCN(CCCN(C)C)c1cc2nc(/C=C3\C(=O)Nc4ccccc43)[nH]c(=O)c2cc1F | 10.1 |  |  |  |  |  |  |

| SMILES | ΔTm [1] [°C] | ΔTm (Quadruplex DNA [2]) [°C] | IC50 (HL-60) [µM] | Kd (Quadruplex DNA [4]) [µM] | IC50 (HeLa) [µM] | Kd [5] [µM] | IC50 (U2OS [6]) [µM] | IC50 (A549) [µM] | IC50 [7] [µM] | Activity (Quadruplex DNA [8]) | Activity [13] | IC50 (SiHa [3]) [µM] | Activity (Mus musculus) | Activity (Quadruplex DNA [9]) | Activity (Quadruplex DNA [10]) | Activity (Quadruplex DNA [11]) | Activity (U2OS [12]) | Activity (SiHa [14]) |
| --- | --- | --- | --- | --- | --- | --- | --- | --- | --- | --- | --- | --- | --- | --- | --- | --- | --- | --- |
| CN(C)CCCNc1c2ccccc2nc2c1[nH]c1ccccc12 | 5.2 | 11.6 |  |  |  |  |  |  |  | inactive |  |  |  |  |  |  |  |  |
